In ChEMBL document CHEMBL3091295, “Inhibitors of tissue-nonspecific alkaline phosphatase: design, synthesis, kinetics, biomineralization and cellular tests” (Bioorg Med Chem, 2013):
Values after ≈ are worked out from the molar mass of the structure shown. Active and inactive are the calls of the source. No cut-off for these calls is given here.

Tests used:
[1] = target: T1, Intestinal-type alkaline phosphatase (Homo sapiens, UniProt P09923); experiment: Inhibition of intestinal alkaline phosphatase (unknown origin) assessed as para nitrophenylphosphate conversion to p-nitrophenolate at pH 10.4 incubated for 10 mins prior to substrate addition measured after 5 seconds by spectrophotometric analysis
Summary of the method: (§1)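 Enzyme (TNAP, PLAP or IAP; final 6.93–11.4 µg/ml) in buffer with inhibitor at 0–400 µM, added from 10 mM DMSO stock. Preincubated 10 min at 37 °C without substrate, then mixed with an equal volume of 0.1 mM pNPP in the same buffer and stirred 5 s. p-Nitrophenolate read at 400 nm (ε 18.5 cm⁻¹ mM⁻¹ at pH 10.4), final DMSO 4% v/v. Activity relative to the no-inhibitor control. pH 7.8 runs used 0.1 M Tris–HCl with 5 mM MgCl2 and 5 mM ZnCl2 at 37 °C.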

[2] = Solubility of the compound in water by UV spectrometric analysis; type: physicochemical
[3] = Inhibition of porcine kidney TNAP assessed as para nitrophenylphosphate conversion to p-nitrophenolate at pH 10.4 incubated for 10 mins prior to substrate addition measured after 5 seconds by spectrophotometric analysis; set-up: species or system Sus scrofa; summary of the method: as §1
[4] = Inhibition of porcine kidney TNAP assessed as para nitrophenylphosphate conversion to p-nitrophenolate at pH 7.8 incubated for 10 mins prior to substrate addition measured after 5 seconds by spectrophotometric analysis; set-up: species or system Sus scrofa; summary of the method: as §1
[5] = Uncompetitive inhibition of porcine kidney TNAP assessed as para nitrophenylphosphate conversion to p-nitrophenolate at pH 7.8 by Michaelis-Menten plot analysis; set-up: species or system Sus scrofa
Summary of the method: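 Porcine kidney TNAP activity measured with pNPP at pH 7.8 in 0.1 M Tris–HCl containing 5 mM MgCl2 and 5 mM ZnCl2 at 37 °C. Inhibitor was preincubated with enzyme for 10 min before substrate, and p-nitrophenolate was read at 400 nm to derive Ki.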

[6] = target: T2, Alkaline phosphatase, placental type (Homo sapiens, UniProt P05187); experiment: Inhibition of placental alkaline phosphatase (unknown origin) assessed as para nitrophenylphosphate conversion to p-nitrophenolate at pH 7.8 incubated for 10 mins prior to substrate addition measured after 5 seconds by spectrophotometric analysis; summary of the method: as §1
[7] = Cytotoxicity against human Saos2 cells assessed as cell viability up to 10 uM by MTT assay; type: cell-based; details: saos-2
Summary of the method: (§2)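 MTT viability: cells seeded at 3 × 10^4 cells/cm2 and treated with ascorbic acid plus 7.5 mM β-glycerophosphate, with or without inhibitor (DMSO ≤0.1% v/v final). MTT at 0.5 mg/ml final for 4 h, then solubilization solution overnight at 37 °C. Absorbance at 550 and 690 nm as % of untreated control, mean ± SD. MG63: one pool in triplicate (n = 3). Saos-2: 3–4 pools in triplicate (n = 9–12).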

SAOS-2 [8] = experiment: Reduction in beta-glycerophosphate-induced mineralization in human Saos2 cells at 10 uM after 7 days by Alizarin Red S staining-based assay relative to control; type: functional; set-up: scale not given: the % may be the effect or the level left
Summary of the method: (§3)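 Confluent cells were cultured 7 days in growth medium with ascorbic acid and 7.5 mM β-glycerophosphate, with or without inhibitor (DMSO ≤0.1% v/v). Saos-2 were grown in McCoy's 5A with 15% FBS. Mineral was stained with Alizarin Red S, destained with 3.6% w/v cetylpyridinium chloride in PBS pH 7.0 for 60 min at room temperature, and read at 562 nm. Results are % of control, mean ± SD; MG63 n = 3, Saos-2 n = 9–12.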

SAOS-2 [9] = experiment: Reduction in ascorbic acid-induced mineralization in human Saos2 cells at 10 uM after 7 days by Alizarin Red S staining-based assay relative to control; type: functional; set-up: scale not given: the % may be the effect or the level left; summary of the method: as §3
[10] = target: T2, Alkaline phosphatase, placental type; experiment: Inhibition of placental alkaline phosphatase (unknown origin) assessed as para nitrophenylphosphate conversion to p-nitrophenolate at pH 10.4 incubated for 10 mins prior to substrate addition measured after 5 seconds by spectrophotometric analysis; summary of the method: as §1
[11] = target: T1, Intestinal-type alkaline phosphatase; experiment: Inhibition of intestinal alkaline phosphatase (unknown origin) assessed as para nitrophenylphosphate conversion to p-nitrophenolate at pH 7.8 incubated for 10 mins prior to substrate addition measured after 5 seconds by spectrophotometric analysis; summary of the method: as §1
MG-63 [12] = experiment: Reduction in ascorbic acid-induced mineralization in human MG63 cells at 10 uM after 7 days by Alizarin Red S staining-based assay; type: functional, cell-based; summary of the method: as §3
[13] = Cytotoxicity against human MG63 cells assessed as cell viability up to 10 uM by MTT assay; type: cell-based; details: mg-63; summary of the method: as §2
MG-63 [14] = experiment: Reduction in beta-glycerophosphate-induced mineralization in human MG63 cells at 10 uM after 7 days by Alizarin Red S staining-based assay; type: functional, cell-based; summary of the method: as §3
[15] = Solubility of the compound

T1 sequence (P09923 whole entry): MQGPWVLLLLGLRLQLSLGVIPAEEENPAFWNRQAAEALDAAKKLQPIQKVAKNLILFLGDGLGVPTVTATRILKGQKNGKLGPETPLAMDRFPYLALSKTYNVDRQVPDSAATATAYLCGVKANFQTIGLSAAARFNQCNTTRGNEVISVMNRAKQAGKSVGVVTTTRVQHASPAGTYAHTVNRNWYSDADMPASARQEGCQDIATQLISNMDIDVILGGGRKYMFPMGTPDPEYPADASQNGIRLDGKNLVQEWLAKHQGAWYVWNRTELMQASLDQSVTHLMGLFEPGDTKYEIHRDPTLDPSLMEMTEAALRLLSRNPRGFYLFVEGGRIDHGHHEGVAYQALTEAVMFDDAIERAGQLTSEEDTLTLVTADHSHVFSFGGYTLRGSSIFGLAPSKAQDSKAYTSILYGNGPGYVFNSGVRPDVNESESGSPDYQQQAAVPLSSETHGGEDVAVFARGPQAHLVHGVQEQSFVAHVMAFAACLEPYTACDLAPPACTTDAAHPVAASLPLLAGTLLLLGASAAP
T2 sequence (P05187 whole entry): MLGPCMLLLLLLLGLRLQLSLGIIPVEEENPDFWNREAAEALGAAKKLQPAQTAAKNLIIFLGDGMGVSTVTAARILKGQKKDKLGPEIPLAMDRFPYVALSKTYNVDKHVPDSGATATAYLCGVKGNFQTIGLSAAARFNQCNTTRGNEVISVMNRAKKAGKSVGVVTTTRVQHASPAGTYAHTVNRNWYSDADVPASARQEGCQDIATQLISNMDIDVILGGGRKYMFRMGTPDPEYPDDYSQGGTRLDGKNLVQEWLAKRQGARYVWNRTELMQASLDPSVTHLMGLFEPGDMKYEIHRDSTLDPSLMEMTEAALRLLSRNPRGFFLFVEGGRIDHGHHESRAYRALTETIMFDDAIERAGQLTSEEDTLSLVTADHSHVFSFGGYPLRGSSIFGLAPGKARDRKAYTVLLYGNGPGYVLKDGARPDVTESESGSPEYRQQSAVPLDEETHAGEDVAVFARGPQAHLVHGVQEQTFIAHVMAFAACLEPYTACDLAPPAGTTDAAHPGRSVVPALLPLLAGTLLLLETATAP

**Q.** For `Cl.O=[N+]([O-])c1ccc2sc(C3CN4C=CSC4=N3)cc2c1` (racemic), which IC50 [1] is on record?
**A.** The IC50 was greater than 400 µM.

**Q.** And the solubility [2]?
**A.** Its solubility is 6900 µM.

**Q.** And the IC50 [3]?
**A.** Its IC50 is 3.31 µM.

**Q.** What about the IC50 [4] of the same compound?
**A.** Its IC50 is 2.11 µM.

**Q.** What about the Ki [5] of the same compound?
**A.** Its Ki is 1.3 µM.

**Q.** And the IC50 [6]?
**A.** Its IC50 is greater than 400 µM.

**Q.** What about the Activity [7] of the same compound?
**A.** The Activity was “Non-toxic”.

**Q.** And the Activity (SAOS-2 [8])?
**A.** Its Activity is 25%.

**Q.** And the Activity (SAOS-2 [9])?
**A.** The Activity was 25%.

**Q.** And the IC50 [10]?
**A.** Its IC50 is greater than 400 µM.

**Q.** What about the IC50 [11] of the same compound?
**A.** Its IC50 is greater than 400 µM.

**Q.** With `Cl.Nc1ccc2sc(C3CN4C=CSC4=N3)cc2c1` (racemic) as the compound, how does the IC50 [1] read?
**A.** Its IC50 is greater than 400 µM.

**Q.** What about the solubility [2] of the same compound?
**A.** Its solubility is 1770 µM.

**Q.** What about the IC50 [3] of the same compound?
**A.** Its IC50 is 23.2 µM.

**Q.** And the IC50 [4]?
**A.** The IC50 was 18.3 µM.

**Q.** What about the Ki [5] of the same compound?
**A.** Its Ki is 10.3 µM.

**Q.** What about the IC50 [6] of the same compound?
**A.** The IC50 was greater than 400 µM.

**Q.** And the Activity [7]?
**A.** Its Activity is “Non-toxic”.

**Q.** And the Activity (SAOS-2 [8])?
**A.** The Activity was “Active”.

**Q.** What about the Activity (SAOS-2 [9]) of the same compound?
**A.** The Activity was “Active”.

**Q.** And the IC50 [10]?
**A.** The IC50 was greater than 400 µM.

**Q.** And the IC50 [11]?
**A.** Its IC50 is greater than 400 µM.

**Q.** What does the source list for `C1=CN2CC(c3cc4ccccc4s3)N=C2S1.Cl` (racemic)?
**A.** Activity (MG-63 [12]): Active; IC50 [1]: > 400 µM; Activity [13]: Non-toxic; solubility [2]: 1300 µM; IC50 [3]: 13.1 µM; IC50 [4]: 4.4 µM; Ki [5]: 3.9 µM; IC50 [6]: > 400 µM; Activity (MG-63 [14]): Active; Activity [7]: Non-toxic; Activity (SAOS-2 [8]): Active; Activity (SAOS-2 [9]): Active; IC50 [10]: > 400 µM; IC50 [11]: > 400 µM

**Q.** Which Activity (MG-63 [12]) does the source give for `Cl.c1ccc2sc(C3CN4CCSC4=N3)cc2c1` (racemic) here?
**A.** The Activity was “Active”.

**Q.** What about the IC50 [1] of the same compound?
**A.** Its IC50 is greater than 400 µM.

**Q.** And the Activity [13]?
**A.** The Activity was “Non-toxic”.

**Q.** What about the solubility [2] of the same compound?
**A.** Its solubility is 450 µM.

**Q.** And the IC50 [3]?
**A.** The IC50 was 16.4 µM.

**Q.** What about the IC50 [4] of the same compound?
**A.** The IC50 was 5.5 µM.

**Q.** What about the Ki [5] of the same compound?
**A.** The Ki was 5 µM.

**Q.** What about the IC50 [6] of the same compound?
**A.** Its IC50 is greater than 400 µM.

**Q.** What about the Activity (MG-63 [14]) of the same compound?
**A.** The Activity was “Active”.

**Q.** What about the Activity [7] of the same compound?
**A.** Its Activity is “Non-toxic”.

**Q.** What about the Activity (SAOS-2 [8]) of the same compound?
**A.** The Activity was “Active”.

**Q.** And the Activity (SAOS-2 [9])?
**A.** Its Activity is “Active”.

**Q.** And the IC50 [10]?
**A.** The IC50 was greater than 400 µM.

**Q.** And the IC50 [11]?
**A.** The IC50 was greater than 400 µM.

**Q.** For `c1ccc([C@H]2CN3CCSC3=N2)cc1` [LEVAMISOLE], which Activity (MG-63 [12]) is on record?
**A.** Its Activity is “Active”.

**Q.** What about the IC50 [1] of the same compound?
**A.** Its IC50 is greater than 400 µM.

**Q.** What about the Activity [13] of the same compound?
**A.** The Activity was “Non-toxic”.

**Q.** What about the solubility [15] of the same compound?
**A.** Its solubility is 200000 µM (≈ 40.9 mg/mL).

**Q.** And the IC50 [3]?
**A.** Its IC50 is 62.9 µM.

**Q.** What about the IC50 [4] of the same compound?
**A.** The IC50 was 23.2 µM.

**Q.** And the Ki [5]?
**A.** Its Ki is 30.5 µM.

**Q.** And the IC50 [6]?
**A.** The IC50 was greater than 400 µM.

**Q.** And the Activity (MG-63 [14])?
**A.** Its Activity is “Active”.

**Q.** And the Activity [7]?
**A.** Its Activity is “Non-toxic”.

**Q.** And the Activity (SAOS-2 [8])?
**A.** The Activity was 33%.

**Q.** And the Activity (SAOS-2 [9])?
**A.** Its Activity is 33%.

**Q.** And the IC50 [10]?
**A.** Its IC50 is greater than 400 µM.

**Q.** What about the IC50 [11] of the same compound?
**A.** Its IC50 is greater than 400 µM.
